Experimental data reported in ChEMBL document CHEMBL4825712.

Columns and labels:
Influenza A virus = assay: Antiviral activity against Influenza A virus A/WSN/33(H1N1) infected in human A549 cells assessed as viral replication measured after 24 hrs by immunofluorescence microscopy; type: functional, organism-based; conditions: A/WSN/1933(H1N1); for IC50: A549, 24 h; for IC90: A549, time 24 hrs
Summary of the method: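 A549 cells were infected with A/WSN/33 at MOI 0.01 for 24 h, then fixed in 4% formaldehyde and permeabilized with 0.1% Triton X-100. They were immunostained for NP with an Alexa-488 secondary plus DAPI and imaged on an image cytometer. Percent infection = NP-positive cells divided by total cells.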

[1] = Selectivity index, ratio of CC50 for human A549 cells to IC50 for antiviral activity against Influenza A virus A/WSN/33(H1N1) infected in human A549 cells; type: toxicity, cell-based; conditions: read-out: Selectivity Index
Summary of the method: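 Ratio of CC50 to IC50. IC50 came from A549 cells pretreated 2 h with compound, then infected 24 h with WSN-PB2-Nanoluc at MOI 0.02 and read by Nano-Glo luminescence. CC50 was measured by CellTiter-Glo.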

A549 = assay: Cytotoxicity against human A549 cells by MTT assay; type: cell-based
Summary of the method: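 MTT assay run according to the manufacturer's instructions, concurrently with NP immunostaining of infected A549 cultures.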

| Compound | IC50 (Influenza A virus) | IC90 (Influenza A virus) | selectivity ratio [1] | CC10 (A549) | CC50 (A549) |
| --- | --- | --- | --- | --- | --- |
| CCN(c1ccc(F)cc1F)S(=O)(=O)c1cc(Cl)ccc1F | 0.82 µM | 18.5 µM | > 30 |  |  |
| C#CCN(c1ccccc1C)S(=O)(=O)c1cc(Cl)ccc1Cl | 0.38 µM | 5.1 µM | > 13 | > 5 µM | > 5 µM |
| CCN(c1cnc(C)nc1)S(=O)(=O)c1cc(Cl)ccc1Cl | > 5 µM |  |  |  |  |
| CCN(c1cnccc1C)S(=O)(=O)c1cc(Cl)ccc1Cl | > 5 µM |  |  |  |  |
| Cc1ccccc1N(C)S(=O)(=O)c1cc(Cl)ccc1Cl | > 5 µM | > 5 µM |  | > 5 µM | > 5 µM |
| CCN(c1ccc(Cl)cc1F)S(=O)(=O)c1cc(Cl)ccc1Cl | 0.15 µM | 1.8 µM | > 33 | > 5 µM | > 5 µM |
| CCN(c1ccc(C)nn1)S(=O)(=O)c1cc(Cl)ccc1Cl | > 5 µM |  |  |  |  |
| COCCN(c1ccc(Cl)cc1C)S(=O)(=O)c1cc(Cl)ccc1Cl | 1.2 µM | 6 µM | > 4 | > 5 µM | > 5 µM |
| CCN(c1ccc(F)cc1)S(=O)(=O)c1cc(Cl)ccc1Cl | 0.068 µM | 0.94 µM | > 74 | > 5 µM | > 5 µM |
| CCN(c1ccc(F)cc1F)S(=O)(=O)c1cccc(Cl)c1 | 0.49 µM | 10.3 µM | > 51 | 10.3 µM |  |
| Cc1cc(Cl)ccc1N(C(F)F)S(=O)(=O)c1cc(Cl)ccc1Cl | 1.3 µM | > 5 µM | > 4 | > 5 µM | > 5 µM |
| CCN(c1ccc(F)cc1F)S(=O)(=O)c1ccccc1Cl | > 25 µM | > 25 µM |  | > 25 µM |  |
| CCN(c1ccc(F)cc1F)S(=O)(=O)c1c(Cl)cccc1Cl | > 25 µM | > 25 µM |  | > 25 µM |  |
| CCOC(=O)Cc1ccc(N(CC)S(=O)(=O)c2cc(Cl)ccc2Cl)cc1 | 0.08 µM | 5.7 µM | > 63 | > 5 µM | > 5 µM |
| CCN(c1ccccc1C#N)S(=O)(=O)c1cc(Cl)ccc1Cl | 0.17 µM | 2.1 µM | > 29 | > 5 µM | > 5 µM |
| CCN(c1ccc(F)cc1F)S(=O)(=O)c1cc(F)ccc1Cl | 0.22 µM | 9.8 µM | > 114 |  |  |
| Cc1ccccc1N(C(C)C)S(=O)(=O)c1cc(Cl)ccc1Cl | 1.8 µM | > 5 µM | > 3 | > 5 µM | > 5 µM |
| CCN(c1ccncc1Cl)S(=O)(=O)c1cc(Cl)ccc1Cl | > 5 µM |  |  |  |  |
| CCN(c1ccc(F)cc1F)S(=O)(=O)c1ccc(Cl)c(Cl)c1 | > 25 µM | > 25 µM |  | > 25 µM |  |
| C#CCN(c1ccc(Cl)cc1C)S(=O)(=O)c1cc(Cl)ccc1Cl | 0.12 µM | 3.4 µM | > 42 | > 5 µM | > 5 µM |
| CCN(c1ccc(F)cc1F)S(=O)(=O)c1ccc(Cl)cc1Cl | > 25 µM | > 25 µM |  | > 25 µM |  |
| C=CCN(c1ccccc1C)S(=O)(=O)c1cc(Cl)ccc1Cl | 0.12 µM | 0.57 µM | > 42 | > 5 µM | > 5 µM |
| CCN(c1ccncc1F)S(=O)(=O)c1cc(Cl)ccc1Cl | > 5 µM |  |  |  |  |

| Compound | IC50 (Influenza A virus) | IC90 (Influenza A virus) | selectivity ratio [1] | CC10 (A549) | CC50 (A549) |
| --- | --- | --- | --- | --- | --- |
| Cc1ccccc1NS(=O)(=O)c1cc(Cl)ccc1Cl | > 5 µM | > 5 µM |  | > 5 µM | > 5 µM |
| CCN(c1ccc(CCN)cc1)S(=O)(=O)c1cc(Cl)ccc1Cl | > 25 µM | > 25 µM |  | > 25 µM | > 25 µM |
| CCN(c1ccc(CC(=O)O)cc1)S(=O)(=O)c1cc(Cl)ccc1Cl | > 25 µM | > 25 µM |  | > 25 µM | > 25 µM |
| CCN(c1ccc(CC(=O)N2CCN(C)CC2)cc1)S(=O)(=O)c1cc(Cl)ccc1Cl | > 25 µM | > 25 µM |  | > 25 µM | > 25 µM |
| Cc1cc(Cl)ccc1N(CC1CC1)S(=O)(=O)c1cc(Cl)ccc1Cl | 0.49 µM | 2.8 µM | > 10 | > 5 µM | > 5 µM |
| CCN(c1ccc(C)cc1)S(=O)(=O)c1cc(Cl)ccc1Cl | 0.084 µM | 1.8 µM | > 298 | > 25 µM | > 25 µM |
| CCN(c1c(C)cc(Cl)cc1Cl)S(=O)(=O)c1cc(Cl)ccc1Cl | 0.39 µM | > 5 µM | > 13 | > 5 µM | > 5 µM |
| CCN(c1c(F)cc(Cl)cc1F)S(=O)(=O)c1cc(Cl)ccc1Cl | 0.41 µM | > 5 µM | > 12 | 0.025 µM | > 5 µM |
| CCN(c1ccc(F)cc1F)S(=O)(=O)c1cc(F)ccc1F | 3.4 µM | > 25 µM | > 7 | > 25 µM |  |
| CCN(c1ccc(CCNC(C)=O)cc1)S(=O)(=O)c1cc(Cl)ccc1Cl | > 25 µM | > 25 µM |  | > 25 µM | > 25 µM |
| CCN(c1ccccc1)S(=O)(=O)c1cc(Cl)ccc1Cl | 0.86 µM | 6.9 µM | > 6 | > 5 µM | > 5 µM |
| CCN(c1ccc(C)nc1)S(=O)(=O)c1cc(Cl)ccc1Cl | > 5 µM |  |  |  |  |
| CCN(c1cnc(C)cn1)S(=O)(=O)c1cc(Cl)ccc1Cl | > 5 µM |  |  |  |  |
| CCN(c1ccccc1Cl)S(=O)(=O)c1cc(Cl)ccc1Cl | 0.15 µM | 1.5 µM | > 33 | > 5 µM | > 5 µM |
| Cc1cc(Cl)ccc1N(CCO)S(=O)(=O)c1cc(Cl)ccc1Cl | > 5 µM | > 5 µM |  | > 5 µM | > 5 µM |
| C=CCN(c1ccc(Cl)cc1C)S(=O)(=O)c1cc(Cl)ccc1Cl | 0.037 µM | 0.43 µM | > 135 | > 5 µM | > 5 µM |
| CCN(c1ccc(F)cc1F)S(=O)(=O)c1ccccc1 | > 25 µM | > 25 µM |  | > 25 µM |  |
| CCN(c1ccc(F)cc1F)S(=O)(=O)c1cccc(Cl)c1Cl | > 25 µM | > 25 µM |  | > 25 µM |  |
| CCN(c1ccc(CCO)cc1)S(=O)(=O)c1cc(Cl)ccc1Cl | > 25 µM | > 25 µM |  | > 25 µM | > 25 µM |
| CCN(c1ccc(Cl)cn1)S(=O)(=O)c1cc(Cl)ccc1Cl | > 5 µM |  |  |  |  |
| Cc1cc(Cl)ccc1N(CCF)S(=O)(=O)c1cc(Cl)ccc1Cl | 35 µM | > 5 µM | > 9 | > 5 µM | > 5 µM |
| CCN(c1ccc(F)cc1F)S(=O)(=O)c1cc(Cl)cc(Cl)c1 | 0.75 µM |  | > 33 | 25 µM |  |
